Data taken from ChEMBL document CHEMBL4706741, “De Novo Design, Synthesis, and Mechanistic Evaluation of Short Peptides That Mimic Heat Shock Protein 27 Activity” (ACS Med Chem Lett, 2021).
The source made the active and inactive calls. The rule behind the calls is not given here. Where a SMILES comes first, the peptide text is derived from it.

Key:
Type in all cases: functional
[1] = Chaperone like activity at heat-induced citrate synthase aggregation assessed as aggregation incubated for 5 mins followed by heat stimulation for 3 mins in 43 degC and measured after 60 mins by fluorimetric analysis relative to control; conditions: time 68.0 min
In short: (§1)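 Thermal aggregation of citrate synthase (150 nM). Peptides were brought to 43 °C in buffer, and CS was added once the temperature had equilibrated. Light scattering at 360 nm was monitored over time. CS with 1% DMSO was set as 100% aggregation, with an Hsp27 (600 nM) chaperone reference run on the same day. Mean ± SEM of at least two or three independent experiments.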

[2] = Chaperone like activity at kappa-casein amyloid formation at 200 uM measured upto 21 hrs by fluorescence based assay; conditions: time hrs <=21
[3] = Chaperone like activity at heat-induced citrate synthase aggregation assessed as aggregation at 200 uM incubated for 5 mins followed by heat stimulation for 3 mins in 43 degC and measured after 60 mins by fluorimetric analysis (reference value: 100%); conditions: time 68.0 min; in short: as §1
[4] = Chaperone like activity at heat-induced citrate synthase aggregation assessed as aggregation at 150 uM incubated for 5 mins followed by heat stimulation for 3 mins in 43 degC and measured after 60 mins by fluorimetric analysis (reference value: 100%); conditions: time 68.0 min; in short: as §1
[5] = Chaperone like activity at heat-induced citrate synthase aggregation assessed as aggregation at 0.6 uM incubated for 5 mins followed by heat stimulation for 3 mins in 43 degC and measured after 60 mins by fluorimetric analysis (reference value: 100%); conditions: time 68.0 min; in short: as §1
[6] = Chaperone like activity at kappa-casein amyloid formation at 10 to 200 uM measured upto 21 hrs by fluorescence based assay; conditions: dose 10-200 µM, time hrs <=21
[7] = Chaperone like activity at heat-induced citrate synthase aggregation assessed as aggregation at 30 uM incubated for 5 mins followed by heat stimulation for 3 mins in 43 degC and measured after 60 mins by fluorimetric analysis (reference value: 100%); conditions: time 68.0 min; in short: as §1
[8] = Chaperone like activity at Gdn-Cl/DTT-induced citrate synthase aggregation assessed as aggregation at 200 uM incubated for 5 mins followed by heat stimulation for 3 mins in 43 degC and measured after 60 mins by fluorimetric analysis (reference value: 100%); conditions: time 68.0 min
In short: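 Citrate synthase (150 nM) unfolded with guanidine chloride and DTT at room temperature, then a small aliquot diluted into refolding buffer with peptide (200 μM) or Hsp27 (600 nM). Aggregation followed by light scattering for 1 h. The 1% DMSO control at 1 h was taken as 100% aggregation. Mean ± SEM of at least two independent experiments.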

[9] = Chaperone like activity at heat-induced citrate synthase aggregation assessed as aggregation at 1.2 uM incubated for 5 mins followed by heat stimulation for 3 mins in 43 degC and measured after 60 mins by fluorimetric analysis (reference value: 100%); conditions: time 68.0 min; in short: as §1
[10] = Chaperone like activity at heat-induced citrate synthase aggregation assessed as aggregation at 60 uM incubated for 5 mins followed by heat stimulation for 3 mins in 43 degC and measured after 60 mins by fluorimetric analysis (reference value: 100%); conditions: time 68.0 min; in short: as §1
[11] = Chaperone like activity at heat-induced citrate synthase aggregation assessed as aggregation at 100 uM incubated for 5 mins followed by heat stimulation for 3 mins in 43 degC and measured after 60 mins by fluorimetric analysis (reference value: 100%); conditions: time 68.0 min; in short: as §1

Compound | Activity [3] | further results
H-GPSWDPFRDW-OH | 46% | Activity [1]: Dose-dependent effect; Activity [2]: inactive
N[C@H](CO)C(=O)N[C@H](Cc1c[nH]c2ccccc12)C(=O)N[C@H](CC(=O)O)C(=O)N1CCC[C@@H]1C(=O)N[C@H](Cc1ccccc1)C(=O)O | 90% | –
H-SWDAF-OH | 80% | –
H-DWDPF-OH | 110% | –
H-WDPFR-OH | 98% | –
N[C@@H](CO)C(=O)N[C@@H](Cc1c[nH]c2ccccc12)C(=O)N[C@@H](CC(=O)O)C(=O)N1CCC[C@H]1C(=O)N[C@@H](Cc1ccccc1)C(=O)O | 46% | Activity [4]: 15%; Activity [5]: 92%; Activity [6]: inactive; Activity [7]: 73%; Activity [8]: 63%; Activity [1]: Dose-dependent effect; Activity [9]: 75%; Activity [10]: 63%; Activity [11]: 23%
H-SWDPFR-OH | 96% | –
H-SADPF-OH | 86% | –
H-SWDPFRD-OH | 57% | Activity [8]: 52%
H-SWAPF-OH | 81% | –
H-SWDPA-OH | 78% | –
N[C@@H](Cc1c[nH]c2ccccc12)C(=O)N[C@@H](CC(=O)O)C(=O)N1CCC[C@H]1C(=O)N[C@@H](Cc1ccccc1)C(=O)O (H-WDPF-OH) | 115% | –
H-SWDPFRDW-OH | 13% | Activity [8]: 0%; Activity [1]: Dose-dependent effect
H-AWDPF-OH | 96% | –
